Measured values as given in ChEMBL document CHEMBL1128684, “The serotonin 5-HT4 receptor. 2. Structure-activity studies of the indole carbazimidamide class of agonists” (J Med Chem, 1995).

What was measured:
[1] = target: 5-hydroxytryptamine receptor 4 (Cavia porcellus) (UniProt O70528); assay: 5-hydroxytryptamine 4 receptor agonistic activity was measured by twitch response enhancing activity in electrically stimulated guinea pig ileum preparation; format: functional, tissue-based
Summary of the method: (§1)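 Longitudinal muscle strips of guinea pig ileum kept in tyrode solution with 0.1 μM methylsergide. Twitch contractions (2–3 s) evoked through platinum electrodes by square-wave pulses at 0.1 Hz and 2 ms duration. Once a stable submaximal response was reached, noncumulative concentration–response curves were built for the agonists.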

[2] = target: 5-hydroxytryptamine receptor 4 (Cavia porcellus) (UniProt O70528); assay: Relative efficacy compared to serotonin(1) in 5-hydroxytryptamine 4 assay; format: functional; summary of the method: as §1
[3] = target: T1, 5-hydroxytryptamine receptor 2A (Rattus norvegicus, UniProt P14842); assay: (§2) Agonistic activity against 5-hydroxytryptamine 2A receptor in rat cortex using [3H]ketanserin; format: tissue-based
Summary of the method: (§3)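 Binding to rat cortex. Table footnote lists [3H]ketanserin as the radioligand.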

[4] = target: Serotonin 3 (5-HT3) receptor; assay: Antagonistic activity against 5-hydroxytryptamine 3 receptor in guinea pig ileum assay
[5] = target: T1, 5-hydroxytryptamine receptor 2A; assay: as §2; format: functional, tissue-based
[6] = target: T1, 5-hydroxytryptamine receptor 2A; assay: Agonistic activity against 5-hydroxytryptamine 2A receptor in rat cortex using [3H]-ketanserin; format: tissue-based; summary of the method: as §3

Sequence of 5-hydroxytryptamine receptor 4 (Cavia porcellus) (O70528 whole entry): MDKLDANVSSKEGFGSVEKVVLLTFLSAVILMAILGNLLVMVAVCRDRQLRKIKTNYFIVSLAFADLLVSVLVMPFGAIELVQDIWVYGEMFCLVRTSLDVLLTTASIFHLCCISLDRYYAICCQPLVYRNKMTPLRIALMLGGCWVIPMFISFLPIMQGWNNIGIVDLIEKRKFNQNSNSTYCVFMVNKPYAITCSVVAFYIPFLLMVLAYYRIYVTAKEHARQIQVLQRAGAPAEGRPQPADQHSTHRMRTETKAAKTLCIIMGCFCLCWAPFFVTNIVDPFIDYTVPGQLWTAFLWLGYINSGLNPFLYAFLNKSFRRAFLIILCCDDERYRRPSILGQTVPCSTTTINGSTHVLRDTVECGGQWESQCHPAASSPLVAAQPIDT
T1 sequence (P14842 whole entry): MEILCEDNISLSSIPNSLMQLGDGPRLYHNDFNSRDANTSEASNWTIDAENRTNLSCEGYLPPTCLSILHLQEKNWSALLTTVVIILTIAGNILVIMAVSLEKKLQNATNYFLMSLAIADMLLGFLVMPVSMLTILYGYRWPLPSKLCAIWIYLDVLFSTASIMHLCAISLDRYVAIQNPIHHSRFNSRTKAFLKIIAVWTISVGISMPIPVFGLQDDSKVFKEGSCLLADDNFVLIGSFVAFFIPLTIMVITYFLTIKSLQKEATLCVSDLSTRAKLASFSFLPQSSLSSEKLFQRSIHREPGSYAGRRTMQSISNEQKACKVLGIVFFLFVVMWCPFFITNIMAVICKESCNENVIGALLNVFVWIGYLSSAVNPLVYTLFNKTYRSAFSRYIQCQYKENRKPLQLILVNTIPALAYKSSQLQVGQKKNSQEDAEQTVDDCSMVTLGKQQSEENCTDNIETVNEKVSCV

pD2 [1] | Relative efficacy [2] | Ki [3] [µM] | pA2 [4] | Ki [6] [µM] | SMILES | Ki [5] [µM]
7.6 | 0.3 |  |  |  | CCCCC/N=C(/N)N/N=C/c1c[nH]c2ccc(OCCN(C)C)cc12 | 
< 4 | 0 |  |  |  | CCCCC/N=C(/N)N/N=C/c1c[nH]c2ccc(OC(=O)CCCCC)cc12 | 
8.5 | 0.4 |  |  |  | N/C(=N/N=C/c1c[nH]c2ccc(O)cc12)NCCCc1ccccc1 | 
6.1 | 0.8 |  |  |  | Oc1ccc2[nH]cc(/C=N/Nc3ccccn3)c2c1 | 
7.3 | 1.4 |  |  |  | CCCCC/N=C(/N)N/N=C/c1c[nH]c2ccc(OCC(=O)N(C)C)cc12 | 
8.15 | 2.2 | 6.31 | < 5 |  | CCCCC/N=C(/N)N/N=C/c1c[nH]c2ccc(OCC=C(C)C)cc12 | 
8 | 1.6 | 2.34 |  |  | CCCCCCCN(C)C(=N)N/N=C/c1c[nH]c2ccc(O)cc12 | 
< 7 |  |  |  |  | CCCCC/N=C(/N)N/N=C/c1csc2ccc(O)cc12 | 
8.5 | 0.5 |  |  |  | N/C(=N/N=C/c1c[nH]c2ccc(O)cc12)NCCNC(=O)c1ccccc1 | 
7 | 0.5 |  |  |  | CCCCC/N=C(/N)N/N=C/c1c[nH]c2ccc(OC(=O)c3ccccc3)cc12 | 
< 7 | 0.1 |  |  |  | CCCCC/N=C(/N)N/N=C/c1c[nH]c2ccc(OCC)cc12 | 
6.5 | 0.5 |  |  |  | Oc1ccc2[nH]cc(/C=N/NC3=NCCS3)c2c1 | 
6.6 | 0.7 |  |  |  | CCCCC/N=C(/N)N/N=C/c1c[nH]c2ccc(OCCOC)cc12 | 
< 4 | 0 |  |  |  | CCCCCCCCNC(=N)N/N=C/c1c[nH]c2ccc(O)cc12 | 
< 5.5 |  |  |  |  | CCCCC/N=C(/N)N/N=C/c1c[nH]c2ccc([Si](C)(C)C)cc12 | 
8.5 | 0.5 |  |  |  | N/C(=N/N=C/c1c[nH]c2ccc(O)cc12)NCCc1ccccc1Cl | 
5.9 | 0.8 |  |  |  | CCCCC/N=C(/N)N/N=C/c1c[nH]c2ccc(OCCC(C)C)cc12 | 

pD2 [1] | Relative efficacy [2] | Ki [3] [µM] | pA2 [4] | Ki [6] [µM] | SMILES | Ki [5] [µM]
6.8 | 0.5 |  | < 5 | 2.51 | CCCCC/N=C(/N)N/N=C/c1c[nH]c2ccc(OC(C)C)cc12 | 
8.9 | 0.5 |  |  |  | COc1cccc(CCNC(=N)N/N=C/c2c[nH]c3ccc(O)cc23)c1 | 
7.8 | 0.9 | 1.35 |  |  | CCCCC/N=C(/N)N/N=C/c1c[nH]c2ccc(O)nc12 | 
8.4 | 0.2 |  |  |  | N/C(=N/N=C/c1c[nH]c2ccc(O)cc12)NCCc1ccc(Cl)cc1 | 
7.7 | 1 |  |  |  | CCCC(=O)/N=C(/N)N/N=C/c1c[nH]c2ccc(O)cc12 | 
8.5 | 0.5 |  |  |  | N/C(=N/C(=O)NC1CCCCC1)N/N=C/c1c[nH]c2ccc(O)cc12 | 
6.1 | 0.5 |  |  |  | CCCCC/N=C(/N)N/N=C/c1csc2ccc(OC)cc12 | 
9.1 | 1 |  |  |  | N/C(=N/N=C/c1c[nH]c2ccc(O)cc12)NCCc1ccccc1 | 
< 4 | 0 |  |  |  | CCCCC/N=C(/N)N/N=C/c1c[nH]c2ccc(NS(C)(=O)=O)cc12 | 
7.1 | 1 |  |  |  | CCCCC/N=C(/N)N/N=C/c1c[nH]c2ccc(OC)nc12 | 
7.4 | 1 |  |  |  | CCCCC/N=C(/N)N/N=C/c1c[nH]c2ccc(OCCO)cc12 | 
< 6 | 1.8 |  |  |  | CCCCC/N=C(/N)N/N=C/c1c[nH]c2ccc(OCc3ccccc3)cc12 | 
8.2 | 1 | 1.62 |  |  | Oc1ccc2[nH]cc(/C=N/Nc3ncc[nH]3)c2c1 | 
6.9 | 0.2 |  |  |  | CCCCCNC(=N)N/N=C/c1c[nH]c2ccc(OC)cc12 | 
> 10 | 0.1 |  | < 5 | 0.191 | Cl.N/C(=N/N=C/c1c[nH]c2ccc(O)cc12)NCCc1ccc(Cl)c(Cl)c1 | 
7.5 | 0.7 |  |  |  | CCCCC/N=C(/N)N/N=C/c1c[nH]c2ccc(OCOC)cc12 | 

SMILES | pD2 [1] | Relative efficacy [2] | Ki [3] [µM] | pA2 [4] | Ki [6] [µM] | Ki [5] [µM]
CCCCCN(C)C(=N)N/N=C/c1c[nH]c2ccc(O)cc12 | 7.7 | 0.3 |  |  |  | 
CCCCCNC(=N)N/N=C/c1c[nH]c2ccc(O)cc12 | 9.3 | 0.9 | 0.224 | < 5 |  | 
Oc1ccc2[nH]cc(/C=N/NC3=NCCN3)c2c1 | 7.3 | 0.7 |  |  |  | 
N/C(=N/N=C/c1c[nH]c2ccc(O)cc12)NCCCO | 7.7 | 0.7 |  |  |  | 
CCCCC/N=C(/N)N/N=C/c1c[nH]c2ccc(N)cc12 | 7.6 | 1.6 |  |  |  | 
CCCCC/N=C(/N)N/N=C/c1[nH]nc2ccc(OC)cc12 | < 4 | 0 |  |  |  | 
Cl.N=C(N)N/N=C/c1c[nH]c2ccc(O)cc12 | 8.8 | 1.5 |  | < 5 |  | 0.24
CCCCC/N=C(/N)N/N=C/c1c[nH]c2ccccc12 | < 6 | 0.1 |  |  |  | 
Oc1ccc2[nH]cc(/C=N/NC3=NCCC3)c2c1 | 7.1 | 1 |  |  |  | 
CCCCC/N=C(/N)N/N=C/c1c[nH]c2ccc(OC(=O)N(C)C)cc12 | < 7 | 0.7 |  |  |  | 
CCCCC/N=C(/N)N/N=C/c1[nH]nc2ccc(O)cc12 | < 4 | 0 |  |  |  | 
CN(/N=C/c1c[nH]c2ccc(O)cc12)C(=N)N | 5.8 | 0.5 |  |  |  | 
CN1CCN=C1N/N=C/c1c[nH]c2ccc(O)cc12 | < 4 | 0 |  |  |  | 
